Common to all, as to type: functional
Assay [1] has as its system Streptococcus pyogenes. The experiment in a line: Antibacterial activity against Streptococcus pyogenes MTCC 1925 assessed as zone of inhibition at 100 uL after 24 hrs by agar well-diffusion method. The essentials: (§1)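 Mueller-Hinton agar plates swabbed with a bacterial suspension adjusted to 1.5×10^8 CFU/ml. Each 5 mm well received 100 µl of compound, and plates were incubated at 37°C for 24 h. Chloramphenicol (30 mcg) was the positive control and DMSO the negative control. Inhibition zones around wells were measured manually, in triplicate.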
On the technique in general: Agar diffusion results depend on both activity and mobility in agar.

In assay [2] the test system is Escherichia coli. The experiment in a line: Antibacterial activity against Escherichia coli MTCC 730 assessed as zone of inhibition at 100 uL after 24 hrs by agar well-diffusion method. The method in brief: as §1
For assay [3], the system named is Bacillus cereus. The experiment in a line: Antibacterial activity against Bacillus cereus MTCC 430 after 18 hrs by TTC staining based broth microdilution method. To be noted: MTCC 430, 18 h. The essentials: (§2)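 Broth microdilution in Mueller-Hinton broth. 50 µl of inoculum from a 0.5 McFarland suspension was added to 50 µl of compound, giving final concentrations of 0.024–400 mg/ml in DMSO. Sealed plates were incubated at 37°C for 18 h, then 50 µl of 0.5% TTC was added for 1 h in the dark. MIC was the lowest concentration with no visible growth (well stays clear). Triplicate; mean ± SD.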
On the technique in general: In broth dilution the organism is exposed to a series of concentrations in liquid medium.

The test system of assay [4] is Bacillus cereus. The assay can be described thus: Antibacterial activity against Bacillus cereus MTCC 430 assessed as zone of inhibition at 100 uL after 24 hrs by agar well-diffusion method. The essentials: as §1
The test system of assay [5] is Klebsiella pneumoniae. The assay can be described thus: Antibacterial activity against Klebsiella pneumoniae MTCC 109 assessed as zone of inhibition at 100 uL after 24 hrs by agar well-diffusion method. The essentials: as §1
For assay [6], the system named is Salmonella enterica. The assay can be described thus: Antibacterial activity against Salmonella enterica MTCC 735 assessed as zone of inhibition at 100 uL after 24 hrs by agar well-diffusion method.
Assay [7] concerns Klebsiella pneumoniae. The experiment in a line: Antibacterial activity against Klebsiella pneumoniae MTCC 109 after 18 hrs by TTC staining based broth microdilution method. To be noted: MTCC 109, 18 h. The essentials:
as §2

Broadly, the MIC is the least concentration at which growth counts as inhibited. Low values mean inhibition by little substance, high ones a need for much substance.

≈ marks a conversion by molar mass, not a printed value.

In the case of `CCOc1ccc(C(c2c(O)c3ccccc3oc2=O)c2c(O)c3ccccc3oc2=O)cc1`, the inhibition zone (IZ) in assay [1] turned out to be 20 mm; in assay [2], 13 mm; in assay [4] it was 12 mm; in assay [5], 19 mm; in assay [6] it was 11 mm. The MIC amounted to 3120 µg/mL (≈ 6840 µM) in assay [3] and 780 µg/mL (≈ 1710 µM) in assay [7].
On to `O=c1oc2ccccc2c(O)c1C(c1ccc(Cl)cc1)c1c(O)c2ccccc2oc1=O`, for which the inhibition zone (IZ) in assay [1] turned out to be 24 mm; in assay [2] it was 23 mm; in assay [4], 19 mm; in assay [5] it was 25 mm; in assay [6] it was 10 mm. Also, the MIC in assay [3] worked out at 390 µg/mL (≈ 873 µM); in assay [7], 190 µg/mL (≈ 425 µM).
For the compound `O=c1oc2ccccc2c(O)c1C(c1ccccc1)c1c(O)c2ccccc2oc1=O`, the inhibition zone (IZ) was found to be 23 mm in assay [1]; 17 mm in assay [2]; 20 mm in assay [4]; 21 mm in assay [5]; 10 mm in assay [6]. Also, the MIC in assay [3] and in assay [7] was 190 µg/mL (≈ 461 µM) in each case.
Turning to `O=c1oc2ccccc2c(O)c1C(c1ccco1)c1c(O)c2ccccc2oc1=O`, the inhibition zone (IZ) in assay [1] turned out to be 18 mm; in assay [2], 15 mm; in assay [4], 14 mm; in assay [5], 17 mm; in assay [6], 11 mm. Besides, the MIC in assay [3] came out at 3120 µg/mL (≈ 7750 µM); in assay [7], 780 µg/mL (≈ 1940 µM).
On to `CC1(C)CC(=O)C(C(C2=C(O)CC(C)(C)CC2=O)c2ccccc2)=C(O)C1`, for which the inhibition zone (IZ) in assay [1], in assay [2], in assay [4], in assay [5] and in assay [6] was 0 mm in each case.
In the case of `O=c1oc2ccccc2c(O)c1C(c1ccccc1Cl)c1c(O)c2ccccc2oc1=O`, the inhibition zone (IZ) in assay [1] was 22 mm; in assay [2], 18 mm; in assay [4], 11 mm; in assay [5], 24 mm; in assay [6], 10 mm. The MIC in assay [3] was determined as 3120 µg/mL (≈ 6980 µM); in assay [7], 190 µg/mL (≈ 425 µM).
As for `CC1(C)CC(=O)C(C(C2=C(O)CC(C)(C)CC2=O)c2ccc([N+](=O)[O-])cc2)=C(O)C1`, the inhibition zone (IZ) in assay [1] worked out at 0 mm; in assay [2] it was 0 mm; in assay [4] it was 15 mm; in assay [5], 14 mm; in assay [6], 0 mm.
As to `O=c1oc2ccccc2c(O)c1C(c1ccc(O)cc1)c1c(O)c2ccccc2oc1=O`, the inhibition zone (IZ) in assay [1], in assay [2], in assay [4], in assay [5] and in assay [6] was 10 mm in each case. Further, the results for the MIC in assay [3] and in assay [7] were 6250 µg/mL (≈ 14600 µM) and 3120 µg/mL (≈ 7280 µM), respectively.
`O=c1oc2ccccc2c(O)c1C(c1ccc([N+](=O)[O-])cc1)c1c(O)c2ccccc2oc1=O`: the inhibition zone (IZ) is 15 mm in assay [1]; 13 mm in assay [2]; 16 mm in assay [4]; 19 mm in assay [5]; 11 mm in assay [6]. In addition, the minimal inhibitory concentration (MIC) in assay [3] stood at 780 µg/mL (≈ 1710 µM); in assay [7], 390 µg/mL (≈ 853 µM).
In the case of `COc1ccc(C(c2c(O)c3ccccc3oc2=O)c2c(O)c3ccccc3oc2=O)cc1OC`, the inhibition zone (IZ) amounted to 13 mm in assay [1]; 15 mm in assay [2]; 16 mm in assay [4]; 18 mm in assay [5]; 10 mm in assay [6]. Besides, the MIC in assay [3] and in assay [7] was 780 µg/mL (≈ 1650 µM) throughout.
Turning to `COc1cc(C(C2=C(O)CC(C)(C)CC2=O)C2=C(O)CC(C)(C)CC2=O)cc(OC)c1OC`, the inhibition zone (IZ) in assay [1], in assay [2], in assay [4], in assay [5] and in assay [6] was 0 mm throughout.
For `Cc1ccc(C(C2=C(O)CC(C)(C)CC2=O)C2=C(O)CC(C)(C)CC2=O)cc1`, the inhibition zone (IZ) in assay [1], in assay [2], in assay [4], in assay [5] and in assay [6] was 0 mm each time.
As to `CCC(C1=C(O)CC(C)(C)CC1=O)C1=C(O)CC(C)(C)CC1=O`, the inhibition zone (IZ) in assay [1], in assay [2], in assay [4], in assay [5] and in assay [6] was 0 mm in each case.
For the compound `COc1cc(C(c2c(C)[nH][nH]c2=O)C2C(=O)NC(=O)NC2=O)ccc1O` (stereo not given), the inhibition zone (IZ) is 16 mm in assay [1]; 17 mm in assay [2]; 20 mm in assay [4]; 16 mm in assay [5]; 10 mm in assay [6]. Besides, the results for the MIC in assay [3] and in assay [7] were 390 µg/mL (≈ 1080 µM) and 780 µg/mL (≈ 2160 µM), respectively.
On to `CC1(C)CC(=O)C(C(C2=C(O)CC(C)(C)CC2=O)c2cccc(F)c2)=C(O)C1`, for which the inhibition zone (IZ) in assay [1], in assay [2], in assay [4], in assay [5] and in assay [6] was 0 mm each time.
For `Cc1[nH][nH]c(=O)c1C(c1ccc(Cl)cc1)C1C(=O)NC(=O)NC1=O` (stereo not given), the inhibition zone (IZ) in assay [1] amounted to 16 mm; in assay [2], 17 mm; in assay [4], 17 mm; in assay [5] it was 21 mm; in assay [6] it was 11 mm. The MIC in assay [3] turned out to be 1560 µg/mL (≈ 4470 µM); in assay [7] it was 390 µg/mL (≈ 1120 µM).
On to `CC1(C)CC(=O)C(C(C2=C(O)CC(C)(C)CC2=O)c2ccc(Br)cc2)=C(O)C1`, for which the inhibition zone (IZ) in assay [1] is 10 mm; in assay [2], 11 mm; in assay [4], 11 mm; in assay [5], 11 mm; in assay [6], 0 mm.
As for `CN(C)c1ccc(C(C2=C(O)CC(C)(C)CC2=O)C2=C(O)CC(C)(C)CC2=O)cc1`, the inhibition zone (IZ) in assay [1], in assay [2], in assay [4], in assay [5] and in assay [6] was 0 mm each time.
`COc1ccc(C(C2=C(O)CC(C)(C)CC2=O)C2=C(O)CC(C)(C)CC2=O)cc1OC`: the inhibition zone (IZ) in assay [1], in assay [2], in assay [4], in assay [5] and in assay [6] was 0 mm each time.
As for `Cc1[nH][nH]c(=O)c1C(c1ccccc1[N+](=O)[O-])C1C(=O)NC(=O)NC1=O` (stereo not given), the inhibition zone (IZ) in assay [1] was 12 mm; in assay [2], 11 mm; in assay [4], 14 mm; in assay [5], 13 mm; in assay [6], 10 mm. Moreover, the MIC in assay [3] was determined as 6250 µg/mL (≈ 17400 µM); in assay [7] it was 3120 µg/mL (≈ 8680 µM).
As for `O=c1oc2ccccc2c(O)c1C(c1cccc(Br)c1)c1c(O)c2ccccc2oc1=O`, the inhibition zone (IZ) was determined as 21 mm in assay [1]; 19 mm in assay [2]; 13 mm in assay [4]; 20 mm in assay [5]; 11 mm in assay [6]. Besides, the minimum inhibitory concentration (MIC) in assay [3] was 3120 µg/mL (≈ 6350 µM); in assay [7], 390 µg/mL (≈ 794 µM).
As to `O=c1oc2ccccc2c(O)c1C(c1cccc(F)c1)c1c(O)c2ccccc2oc1=O`, the inhibition zone (IZ) worked out at 21 mm in assay [1]; 18 mm in assay [2]; 15 mm in assay [4]; 21 mm in assay [5]; 12 mm in assay [6]. Besides, the MIC in assay [3] was 780 µg/mL (≈ 1810 µM); in assay [7], 390 µg/mL (≈ 906 µM).
`Cc1[nH][nH]c(=O)c1C(c1ccc(N(C)C)cc1)C1C(=O)NC(=O)NC1=O` (stereo not given): the inhibition zone (IZ) came out at 10 mm in assay [1]; 10 mm in assay [2]; 13 mm in assay [4]; 10 mm in assay [5]; 12 mm in assay [6]. Moreover, the MIC in assay [3] and in assay [7] was 3120 µg/mL (≈ 8730 µM) each time.
In the case of `CC1(C)CC(=O)C(C(C2=C(O)CC(C)(C)CC2=O)c2ccc(Cl)cc2)=C(O)C1`, the inhibition zone (IZ) in assay [1], in assay [2], in assay [4], in assay [5] and in assay [6] was 0 mm in each case.
Take `CCOc1ccc(C(C2=C(O)CC(C)(C)CC2=O)C2=C(O)CC(C)(C)CC2=O)cc1`: the inhibition zone (IZ) in assay [1], in assay [2], in assay [4], in assay [5] and in assay [6] was 0 mm throughout.
Consider `Cc1ccc(C(c2c(O)c3ccccc3oc2=O)c2c(O)c3ccccc3oc2=O)cc1`, for which the inhibition zone (IZ) was 25 mm in assay [1]; 19 mm in assay [2]; 18 mm in assay [4]; 20 mm in assay [5]; 10 mm in assay [6]. Also, the MIC in assay [3] and in assay [7] was 390 µg/mL (≈ 915 µM) in each case.

The record behind these values is ChEMBL document CHEMBL4152354, “A reusable magnetic nickel nanoparticle based catalyst for the aqueous synthesis of diverse heterocycles and their evaluation as potential anti-bacterial agent” (2018).
